# The source made the active and inactive calls. The calls are words filed in the database; no cut-off is given here.
# Assays:
# Klebsiella pneumoniae = assay: Antimicrobial activity against Klebsiella pneumoniae ATCC 13831 after 6 hrs; assay type: functional; conditions: ATCC 13831, 6 h
# In short: (§1)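 Broth microdilution MIC. Compounds were dissolved in acetone at a 5 mg/mL starting concentration, added to wells containing sterile water, then serially doubled down. Inoculum was 1 × 10⁶ CFU/mL, incubated 37 °C for 24 h. Then 0.2 mg/mL p-iodonitrotetrazolium violet was added and colour read after 6 h. MIC was the lowest concentration without growth. Acetone and ciprofloxacin (starting 0.01 mg/mL) served as controls. At least triplicate, on consecutive days.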
# Staphylococcus aureus [1] = assay: Antimicrobial activity against Staphylococcus aureus ATCC 6538 after 6 hrs; assay type: functional; conditions: ATCC 6538, 6 h; in short: as §1
# Candida albicans = assay: Antimicrobial activity against Candida albicans ATCC 10231 after 24 hrs; assay type: functional; conditions: ATCC 10231, 24 h
# In short: (§2)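 Yeast MIC by serial doubling dilution. Compounds were dissolved in acetone at a 5 mg/mL starting concentration into sterile-water wells. Inoculum was 1 × 10⁶ CFU/mL at 37 °C for 24 h plus a further 24 h. Then 0.2 mg/mL p-iodonitrotetrazolium violet was added and colour read after 24 h. MIC was the lowest concentration showing no growth. Acetone and amphotericin B (starting 0.01 mg/mL) served as controls. At least triplicate, on consecutive days.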
# Escherichia coli [2] = assay: Antimicrobial activity against Escherichia coli ATCC 8739 after 6 hrs; assay type: functional; conditions: ATCC 8739, 6 h; in short: as §1
# Bacillus cereus = assay: Antimicrobial activity against Bacillus cereus ATCC 11778 after 6 hrs; assay type: functional; conditions: ATCC 11778, 6 h; in short: as §1
# Cryptococcus neoformans [3] = assay: Antimicrobial activity against Cryptococcus neoformans ATCC 90112 after 24 hrs; assay type: functional; conditions: ATCC 90112, 24 h; in short: as §2
# Escherichia coli [4] = assay: Antimicrobial activity against Escherichia coli ATCC 8739 at 1250 ug/mL after 6 hrs; assay type: functional, organism-based
# Cryptococcus neoformans [5] = assay: Antimicrobial activity against Cryptococcus neoformans ATCC 90112 at 1250 ug/mL after 24 hrs; assay type: functional, organism-based
# Staphylococcus aureus [6] = assay: Antimicrobial activity against Staphylococcus aureus ATCC 6538 at 1250 ug/mL after 6 hrs; assay type: functional, organism-based
MIC (Klebsiella pneumoniae),MIC (Staphylococcus aureus [1]),MIC (Candida albicans),MIC (Escherichia coli [2]),MIC (Bacillus cereus),MIC (Cryptococcus neoformans [3]),SMILES,Activity (Escherichia coli [4]),Activity (Cryptococcus neoformans [5]),Activity (Staphylococcus aureus [6])
469 µg/mL,39 µg/mL,19.5 µg/mL,156 µg/mL,19.5 µg/mL,65.1 µg/mL,c1ccc(-c2c[nH]c3ccccc23)cc1 [3-PHENYLINDOLE],,,
208 µg/mL,469 µg/mL,156 µg/mL,,625 µg/mL,78 µg/mL,COc1ccc(-c2c[nH]c3ccccc23)cc1,inactive,,
261 µg/mL,313 µg/mL,156 µg/mL,521 µg/mL,156 µg/mL,29.3 µg/mL,COc1ccc(-c2c[nH]c3ccc(OC)cc23)cc1,,,
313 µg/mL,635 µg/mL,156 µg/mL,625 µg/mL,156 µg/mL,58.5 µg/mL,COc1ccc(-c2cc3ccccc3[nH]2)cc1,,,
313 µg/mL,39.1 µg/mL,78 µg/mL,625 µg/mL,15.6 µg/mL,235 µg/mL,COc1ccc2[nH]cc(-c3ccccc3)c2c1,,,

# The remaining lines, values behind:
SMILES,MIC (Klebsiella pneumoniae),MIC (Staphylococcus aureus [1]),MIC (Candida albicans),MIC (Escherichia coli [2]),MIC (Bacillus cereus),MIC (Cryptococcus neoformans [3]),Activity (Escherichia coli [4]),Activity (Cryptococcus neoformans [5]),Activity (Staphylococcus aureus [6])
COc1ccc2[nH]cc(-c3ccccc3C)c2c1,313 µg/mL,29.3 µg/mL,117 µg/mL,313 µg/mL,19.5 µg/mL,625 µg/mL,,,
COc1ccc2[nH]c(-c3ccccc3)cc2c1,469 µg/mL,156 µg/mL,469 µg/mL,,3.9 µg/mL,,inactive,inactive,
COc1ccc2[nH]c(-c3cc(OC)c(OC)c(OC)c3)cc2c1,313 µg/mL,313 µg/mL,156 µg/mL,625 µg/mL,156 µg/mL,32.5 µg/mL,,,
COc1cc(-c2c[nH]c3ccccc23)c(OC)cc1Br,313 µg/mL,156 µg/mL,156 µg/mL,469 µg/mL,235 µg/mL,261 µg/mL,,,
COc1ccc(-c2cc3cc(OC)ccc3[nH]2)cc1,313 µg/mL,625 µg/mL,235 µg/mL,,313 µg/mL,,inactive,,
COc1ccc2[nH]cc(-c3ccccc3C(C)=O)c2c1,313 µg/mL,625 µg/mL,235 µg/mL,313 µg/mL,156 µg/mL,39 µg/mL,,,
COc1cc(-c2cc3ccccc3[nH]2)cc(OC)c1OC,391 µg/mL,469 µg/mL,117 µg/mL,313 µg/mL,20 µg/mL,313 µg/mL,,,
COc1ccc2[nH]cc(-c3ccccc3C=O)c2c1,313 µg/mL,156 µg/mL,156 µg/mL,235 µg/mL,78 µg/mL,313 µg/mL,,,
c1ccc2[nH]c(-c3cccc4ccccc34)cc2c1,313 µg/mL,625 µg/mL,156 µg/mL,938 µg/mL,625 µg/mL,625 µg/mL,,,
c1ccc(-c2cc3ccccc3[nH]2)cc1 [2-PHENYL-1H-INDOLE],313 µg/mL,469 µg/mL,156 µg/mL,1250 µg/mL,625 µg/mL,625 µg/mL,,,
COc1cc(-c2c[nH]c3ccccc23)cc(OC)c1OC,313 µg/mL,,313 µg/mL,313 µg/mL,235 µg/mL,29.3 µg/mL,,,inactive
COc1ccc2[nH]cc(-c3cc(OC)c(OC)c(OC)c3)c2c1,313 µg/mL,313 µg/mL,313 µg/mL,313 µg/mL,156 µg/mL,29.3 µg/mL,,,
COc1ccc2[nH]c(-c3ccccc3C)cc2c1,313 µg/mL,235 µg/mL,313 µg/mL,468 µg/mL,156 µg/mL,,,,

# Reference: ChEMBL document CHEMBL1155357, “The synthesis of 2- and 3-aryl indoles and 1,3,4,5-tetrahydropyrano[4,3-b]indoles and their antibacterial and antifungal activity” (2009)
